pIC50: −log10 of the molar value.

Results on 30 molecules are retold here after ChEMBL document CHEMBL3259759, “Discovery of novel bacterial elongation condensing enzyme inhibitors by virtual screening” (Bioorg Med Chem Lett, 2014).

Assay [1] relates to Escherichia coli. Briefly: Inhibition of Escherichia coli FabB at 200 uM by radiochemical assay. The gist of the method:
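Radiochemical condensing-enzyme assay with FabB, run per an earlier method except that lauryl-ACP replaced myristoyl-ACP. The lauryl-ACP was made with Vibrio harveyi acyl-ACP synthetase. Compounds were tested at a single final concentration of 200 μM, and inhibition is given as percent.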

A short description of assay [2]: Inhibition of Escherichia coli FabB by radiochemical assay. The procedure, abridged: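 Radiochemical condensing-enzyme assay with E. coli FabB, run as described earlier except that myristoyl-ACP was replaced by lauryl-ACP. The lauryl-ACP was made with Vibrio harveyi acyl-ACP synthetase. Compounds were first screened at a single final concentration of 200 μM, and selected compounds then went to dose-response testing to derive IC50.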

Assay [3] in a line: Inhibition of Staphylococcus aureus FabF by radiochemical assay.

In general, inhibition refers to the drop in the measured response relative to a control, in per cent. Lower therefore signals a weak effect. `O=c1oc2ccccc2n1CN(Cc1ccc(F)cc1)C1CC1`: in assay [1], the inhibition was determined as 5%.

As usually defined, the pIC50 is the negative decadic logarithm of the IC50, by convention in mol/L. Read a low pIC50 as a high IC50. Molecule `O=c1oc2ccc(Cl)cc2n1CN(CC1CCOC1)C1CC1` (racemic) gave a pIC50 in assay [2] of 3.46. In assay [1], the inhibition was found to be 36.7%.

`CN(Cc1cccc(O)c1)Cn1c(=O)oc2ccc(Cl)cc21` showed an inhibition in assay [1] of 41.4%.

As for `O=c1oc2cc(Cl)ccc2n1CN(Cc1ccccn1)C1CC1`, the inhibition in assay [1] came to 30%.

Molecule `CC(CN(C)Cn1c(=O)oc2cc(Cl)ccc21)N1CCOCC1` (racemic) showed an inhibition in assay [1] of 24.3%.

For the molecule `CN(CCN1CCCC1)Cn1c(=O)oc2cc(Cl)ccc21`, in assay [1], the inhibition came out at 26.4%.

In turn, `CN(CC1CCOCC1)Cn1c(=O)oc2cc(Cl)ccc21` registered an inhibition in assay [1] of 31.7%.

In assay [1], `O=c1oc2ccc(Cl)cc2n1CN1CCC1c1ccccc1` (racemic) showed an inhibition of 31.9%.

In turn, `COc1cccc(C2CCCN2Cn2c(=O)oc3cc(Cl)ccc32)c1` (racemic) displayed an inhibition in assay [1] of 36.4%.

In assay [2], `O=c1oc2ccc(Cl)cc2n1CN1CCCC1c1cccc(Br)c1` (racemic) had a pIC50 of 3.59. Besides, the inhibition in assay [1] was found to be 55.4%.

The molecule `COc1cccc(C2CCCN2Cn2c(=O)oc3ccc(Cl)cc32)c1` (racemic) showed a pIC50 in assay [2] of 3.52. This molecule also displayed an inhibition in assay [1] of 37.1%.

Consider `O=c1oc2ccccc2n1CN1CCCC1`, for which the inhibition in assay [1] is 24%.

Consider `O=c1oc2cc(Cl)ccc2n1CN1CCCCC1c1ccccc1` (racemic), for which the inhibition in assay [1] stood at 38%.

On to `O=c1oc2cc(Cl)ccc2n1CN1CCCC2(CCOCC2)C1`, for which, in assay [1], the inhibition amounted to 38.8%.

In turn, `CN1CCC(CN(C)Cn2c(=O)oc3cc(Cl)ccc32)C1` (racemic) gave an inhibition in assay [1] of 23.8%.

In assay [1], `Cc1ccc2oc(=O)n(CN(CC3CCOC3)C3CC3)c2c1` (racemic) displayed an inhibition of 40.1%.

As for `O=c1oc2ccc(Cl)cc2n1CN1CCCCC1c1ccccc1` (racemic), the pIC50 in assay [2] is 3.38. The molecule further yielded an inhibition in assay [1] of 30.4%.

For the molecule `COc1cccc(CN(Cn2c(=O)oc3cc(Cl)ccc32)C2CC2)c1`, the inhibition in assay [1] was found to be 28.3%.

For `O=c1oc2cc(Br)ccc2n1CN(CC1CCCC1)C1CC1`, the inhibition in assay [1] stood at 17.7%.

In turn, `O=c1sc2ccc(Cl)cc2n1CN1CCCC1c1cccc(Br)c1` (racemic) had a pIC50 in assay [2] of 3.52. The same molecule had an inhibition in assay [1] of 36.1%.

In assay [2], `N#Cc1ccc2oc(=O)n(CN3CCCC3c3cccc(Br)c3)c2c1` (racemic) gave a pIC50 of 3.60. In assay [1], this molecule came in with an inhibition of 42.1%.

In turn, `CN(CC1CCCC1)Cn1c(=O)oc2ccc(Cl)cc21` came in with an inhibition in assay [1] of 17.7%.

`O=c1oc2ccc(Cl)cc2n1CN1CCCC2(CCOCC2)C1`: the pIC50 in assay [2] is 3.47. The molecule further displayed an inhibition in assay [1] of 37.7%.

For `O=c1oc2cc(Cl)ccc2n1CN(CC1CCOC1)C1CC1` (racemic), the pIC50 in assay [2] was 3.10. In addition, in assay [1], the inhibition came to 24.1%.

For the molecule `O=c1oc2cc(Br)ccc2n1CN1CCC2(CC1)OCCO2`, the pIC50 in assay [2] was 3.22. In addition, the inhibition in assay [1] stood at 32.7%.

As for `CN(Cc1ccccc1)Cn1c(=O)oc2ccccc21`, the pIC50 was 3.63 in assay [2] and 3.41 in assay [3]. The molecule further showed an inhibition in assay [1] of 33.5%.

`O=c1oc2cc(Cl)ccc2n1CN(Cc1ccc(F)cc1)C1CC1` displayed an inhibition in assay [1] of 32.1%.

Molecule `O=c1oc2cc(Cl)ccc2n1CN(Cc1cccnc1)C1CC1` gave an inhibition in assay [1] of 23.6%.

Molecule `O=c1oc2ccccc2n1CN(Cc1ccsc1)C1CC1` returned an inhibition in assay [1] of 37.8%.

In turn, `CN(Cc1ccsc1)Cn1c(=O)oc2ccccc21` showed an inhibition in assay [1] of 30%.
